{"source": "the M2OR odorant receptor database"}
{"tested_on": "T1, O14J1 N3Y", "T1 sequence (whole entry)": "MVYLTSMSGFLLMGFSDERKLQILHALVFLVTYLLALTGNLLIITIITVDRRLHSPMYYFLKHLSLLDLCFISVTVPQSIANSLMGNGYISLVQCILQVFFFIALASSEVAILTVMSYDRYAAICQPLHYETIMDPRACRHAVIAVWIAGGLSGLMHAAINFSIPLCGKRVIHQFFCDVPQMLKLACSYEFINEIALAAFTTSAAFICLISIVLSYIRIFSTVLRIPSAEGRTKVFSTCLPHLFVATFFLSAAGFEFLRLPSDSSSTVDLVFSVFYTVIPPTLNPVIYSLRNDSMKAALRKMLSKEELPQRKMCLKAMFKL", "conditions": "stereoisomer not certain", "outline": "(§1)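 Values were gathered from published papers (main text and supplementary material), with extra details requested from the original authors when needed, and checked for typos and inconsistencies. Each receptor–molecule pair is called responsive (active) if the original authors judged the measured signal statistically different from baseline, and non-responsive (inactive) otherwise. Assay methods varied by source, often transient mammalian cell-line luciferase assays. Recorded details include cell line, G-protein, co-transfected protein and tags.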"}
{"smiles": "CC1=C(O)C(=O)OC1C", "note": "(stereo not drawn)", "odorant receptor agonist call": "inactive"}
{"smiles": "CCCCCCC=CCCC=O", "odorant receptor agonist call": "inactive"}
{"smiles": "CCC1OC(C)=C(O)C1=O", "note": "(stereo not drawn)", "odorant receptor agonist call": "inactive"}
{"smiles": "CCC1OC(=O)C(O)=C1C", "note": "(stereo not drawn)", "odorant receptor agonist call": "inactive"}
{"smiles": "CC1=C(O)C(=O)C(C)O1", "note": "(stereo not drawn)", "odorant receptor agonist call": "inactive"}
{"smiles": "Cc1cnc(C)c(C)n1", "odorant receptor agonist call": "inactive"}
{"smiles": "CC1=NC(C)C(C)S1", "note": "(stereo not drawn)", "odorant receptor agonist call": "inactive"}
{"smiles": "CCCC(S)CCOC(C)=O", "note": "(stereo not drawn)", "odorant receptor agonist call": "inactive"}
{"tested_on": "T2, O14K1 D119Y", "T2 sequence (whole entry)": "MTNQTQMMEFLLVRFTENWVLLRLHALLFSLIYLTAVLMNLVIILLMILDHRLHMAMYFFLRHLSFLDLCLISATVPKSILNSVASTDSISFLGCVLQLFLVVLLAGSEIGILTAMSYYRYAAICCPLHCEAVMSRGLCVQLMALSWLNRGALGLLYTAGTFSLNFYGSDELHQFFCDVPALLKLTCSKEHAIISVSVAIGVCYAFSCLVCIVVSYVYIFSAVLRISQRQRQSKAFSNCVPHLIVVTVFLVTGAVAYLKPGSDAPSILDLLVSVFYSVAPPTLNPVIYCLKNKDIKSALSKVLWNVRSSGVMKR", "conditions": "stereoisomer not certain", "outline": "as §1"}
{"smiles": "CC1=C(O)C(=O)OC1C", "note": "(stereo not drawn)", "odorant receptor agonist call": "inactive"}
{"smiles": "CCCCCCC=CCCC=O", "odorant receptor agonist call": "inactive"}
{"smiles": "CCC1OC(C)=C(O)C1=O", "note": "(stereo not drawn)", "odorant receptor agonist call": "inactive"}
{"smiles": "CCC1OC(=O)C(O)=C1C", "note": "(stereo not drawn)", "odorant receptor agonist call": "inactive"}
{"smiles": "CC1=C(O)C(=O)C(C)O1", "note": "(stereo not drawn)", "odorant receptor agonist call": "inactive"}
{"smiles": "Cc1cnc(C)c(C)n1", "odorant receptor agonist call": "inactive"}
{"smiles": "CC1=NC(C)C(C)S1", "note": "(stereo not drawn)", "odorant receptor agonist call": "inactive"}
{"smiles": "CCCC(S)CCOC(C)=O", "note": "(stereo not drawn)", "odorant receptor agonist call": "inactive"}
{"tested_on": "T3, O2A25", "T3 sequence (whole entry)": "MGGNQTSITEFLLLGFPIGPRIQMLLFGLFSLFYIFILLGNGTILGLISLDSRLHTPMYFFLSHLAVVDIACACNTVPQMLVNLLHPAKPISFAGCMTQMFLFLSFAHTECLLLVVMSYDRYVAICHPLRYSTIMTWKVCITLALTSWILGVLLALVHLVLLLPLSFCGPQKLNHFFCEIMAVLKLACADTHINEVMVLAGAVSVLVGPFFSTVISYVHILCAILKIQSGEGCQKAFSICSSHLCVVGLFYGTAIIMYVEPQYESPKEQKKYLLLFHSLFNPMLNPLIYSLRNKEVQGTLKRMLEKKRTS", "conditions": "stereoisomer not certain", "outline": "as §1"}
{"smiles": "CC1=C(O)C(=O)OC1C", "note": "(stereo not drawn)", "odorant receptor agonist call": "inactive"}
{"smiles": "CCCCCCC=CCCC=O", "odorant receptor agonist call": "inactive"}
{"smiles": "CCC1OC(C)=C(O)C1=O", "note": "(stereo not drawn)", "odorant receptor agonist call": "inactive"}
{"smiles": "c1ccc2ncccc2c1", "odorant receptor agonist call": "active"}
{"smiles": "CCC1OC(=O)C(O)=C1C", "note": "(stereo not drawn)", "odorant receptor agonist call": "inactive"}
{"smiles": "CC1=C(O)C(=O)C(C)O1", "note": "(stereo not drawn)", "odorant receptor agonist call": "inactive"}
{"smiles": "Cc1cnc(C)c(C)n1", "odorant receptor agonist call": "inactive"}
{"smiles": "CC1=NC(C)C(C)S1", "note": "(stereo not drawn)", "odorant receptor agonist call": "inactive"}
{"smiles": "CCCC(S)CCOC(C)=O", "note": "(stereo not drawn)", "odorant receptor agonist call": "inactive"}
{"tested_on": "T4, O2AE1", "T4 sequence (whole entry)": "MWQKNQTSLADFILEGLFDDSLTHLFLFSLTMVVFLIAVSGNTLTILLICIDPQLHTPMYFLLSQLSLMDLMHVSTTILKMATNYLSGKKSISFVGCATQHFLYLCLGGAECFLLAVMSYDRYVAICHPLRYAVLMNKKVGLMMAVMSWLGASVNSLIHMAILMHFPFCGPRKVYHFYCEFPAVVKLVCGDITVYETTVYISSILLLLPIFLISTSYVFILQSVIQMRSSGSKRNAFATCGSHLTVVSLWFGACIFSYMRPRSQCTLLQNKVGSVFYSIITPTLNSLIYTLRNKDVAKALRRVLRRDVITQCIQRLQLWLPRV", "conditions": "stereoisomer not certain", "outline": "as §1"}
{"smiles": "CC1=C(O)C(=O)OC1C", "note": "(stereo not drawn)", "odorant receptor agonist call": "inactive"}
{"smiles": "CCCCCCC=CCCC=O", "odorant receptor agonist call": "inactive"}
{"smiles": "CCC1OC(C)=C(O)C1=O", "note": "(stereo not drawn)", "odorant receptor agonist call": "inactive"}
{"smiles": "CCC1OC(=O)C(O)=C1C", "note": "(stereo not drawn)", "odorant receptor agonist call": "inactive"}
{"smiles": "CC1=C(O)C(=O)C(C)O1", "note": "(stereo not drawn)", "odorant receptor agonist call": "inactive"}
{"smiles": "Cc1cnc(C)c(C)n1", "odorant receptor agonist call": "inactive"}
{"smiles": "CC1=NC(C)C(C)S1", "note": "(stereo not drawn)", "odorant receptor agonist call": "inactive"}
{"smiles": "CCCC(S)CCOC(C)=O", "note": "(stereo not drawn)", "odorant receptor agonist call": "inactive"}
{"tested_on": "T5, O2AJ1", "T5 sequence (whole entry)": "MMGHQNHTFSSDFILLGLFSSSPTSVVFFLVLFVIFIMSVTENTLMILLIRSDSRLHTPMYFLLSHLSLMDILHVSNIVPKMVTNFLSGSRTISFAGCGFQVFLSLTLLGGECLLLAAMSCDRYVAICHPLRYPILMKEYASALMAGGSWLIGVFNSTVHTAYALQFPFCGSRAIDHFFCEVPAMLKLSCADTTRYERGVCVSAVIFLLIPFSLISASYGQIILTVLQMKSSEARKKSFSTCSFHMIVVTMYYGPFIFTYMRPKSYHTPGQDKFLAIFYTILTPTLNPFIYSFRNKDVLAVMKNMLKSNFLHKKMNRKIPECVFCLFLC", "conditions": "stereoisomer not certain", "outline": "as §1"}
{"smiles": "CC1=C(O)C(=O)OC1C", "note": "(stereo not drawn)", "odorant receptor agonist call": "inactive"}
{"smiles": "CCC1OC(C)=C(O)C1=O", "note": "(stereo not drawn)", "odorant receptor agonist call": "inactive"}
{"smiles": "CCC1OC(=O)C(O)=C1C", "note": "(stereo not drawn)", "odorant receptor agonist call": "inactive"}
{"smiles": "CC1=C(O)C(=O)C(C)O1", "note": "(stereo not drawn)", "odorant receptor agonist call": "inactive"}
{"smiles": "Cc1cnc(C)c(C)n1", "odorant receptor agonist call": "inactive"}
{"smiles": "CC1=NC(C)C(C)S1", "note": "(stereo not drawn)", "odorant receptor agonist call": "inactive"}
{"smiles": "CCCC(S)CCOC(C)=O", "note": "(stereo not drawn)", "odorant receptor agonist call": "inactive"}
{"tested_on": "T6, O2AK2 S99N", "T6 sequence (whole entry)": "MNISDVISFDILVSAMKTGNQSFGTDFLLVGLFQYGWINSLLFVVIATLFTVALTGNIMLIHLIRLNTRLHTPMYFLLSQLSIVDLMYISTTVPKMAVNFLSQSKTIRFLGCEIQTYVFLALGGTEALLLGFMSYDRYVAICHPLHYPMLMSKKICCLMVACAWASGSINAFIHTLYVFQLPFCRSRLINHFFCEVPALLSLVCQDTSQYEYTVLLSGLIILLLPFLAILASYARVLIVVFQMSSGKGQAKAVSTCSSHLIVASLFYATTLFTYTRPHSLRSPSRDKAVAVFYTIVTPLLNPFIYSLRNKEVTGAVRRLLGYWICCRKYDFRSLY", "conditions": "stereoisomer not certain", "outline": "as §1"}
{"smiles": "CC1=C(O)C(=O)OC1C", "note": "(stereo not drawn)", "odorant receptor agonist call": "inactive"}
{"smiles": "CCCCCCC=CCCC=O", "odorant receptor agonist call": "inactive"}
{"smiles": "CCC1OC(C)=C(O)C1=O", "note": "(stereo not drawn)", "odorant receptor agonist call": "inactive"}
{"smiles": "CCC1OC(=O)C(O)=C1C", "note": "(stereo not drawn)", "odorant receptor agonist call": "inactive"}
{"smiles": "CC1=C(O)C(=O)C(C)O1", "note": "(stereo not drawn)", "odorant receptor agonist call": "inactive"}
{"smiles": "Cc1cnc(C)c(C)n1", "odorant receptor agonist call": "inactive"}
{"smiles": "CC1=NC(C)C(C)S1", "note": "(stereo not drawn)", "odorant receptor agonist call": "inactive"}
{"smiles": "CCCC(S)CCOC(C)=O", "note": "(stereo not drawn)", "odorant receptor agonist call": "inactive"}
